Results on two compounds are retold here after PMC8919062 (European journal of medicinal chemistry, 2021).

The test system of one experiment is Class IIa HDACs. Kind of experiment: class-distinguishing fluorogenic substrates whole-cell assay, class IIa, HT-29. It is filed as cell-based. The note with it: read-out: IC50 Class-IIa, HT-29 cells, Boc-Lys-TFA substrate.
Experiment [1] relates to Class I/IIb HDACs. The experiment can be described thus: class-distinguishing fluorogenic substrates whole-cell assay, class I/IIb, HT-29. It is filed as cell-based. The conditions noted are these: read-out: IC50 Class-I/IIb, HT-29 cells, Boc-Lys-Ac substrate.
Experiment [2] has as its system Class I/IIb HDACs. Kind of experiment: class-distinguishing fluorogenic substrates whole-cell assay, class I/IIb, L3.6. It is filed as cell-based. The note with it: read-out: IC50 Class I/IIb HDACs, L3.6 cells. The gist of the method:
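Whole cells incubated with 200 µM Boc-Lys-Ac (class-I/IIb selective substrate) in RPMI without phenol red plus 0.1% FBS, 3 h at 37 °C. Test compound given as an 11-point curve at 5% final DMSO; 5 µM trichostatin A served as positive control and DMSO alone as negative control. Trypsin developer (2.5 mg/mL, with tween 80) added for 1 h to lyse cells and release fluorophore. Read at ex 360 / em 460 nm; IC50 by nonlinear fit.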

The next experiment concerns Other HDACS. The experiment can be described thus: fluorogenic assay against recombinant HDAC proteins, other HDACs. In kind it is biochemical, human. The note with it: read-out: IC50 Other HDACS. The gist of the method:
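Recombinant human HDACs screened with commercial fluorogenic enzyme assay kits, following the manufacturer protocol, at 9 dilutions of test compound. Fluorescence read on a microplate reader. IC50 from nonlinear curve fit of % HDAC activity inhibition vs compound concentration.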

The subject of experiment [3] is indigenous class-IIa HDACs. The conditions noted are these: read-out: IC50 binding to indigenous class-IIa HDACs; THP-1 cells; ref [19]; cited from earlier work.
Another experiment has as its system HDAC4. The note with it: read-out: IC50 HDAC4 non-cell-based inhibition; ref [19],[20]; cited from earlier work.
Another experiment has as its system HDAC5. The conditions noted are these: read-out: IC50 HDAC5 non-cell-based inhibition; ref [19],[20]; cited from earlier work.
Another experiment deals with HDAC9. The conditions noted are these: in words; ref [19],[20]; cited from earlier work.

For “N-(3-(benzylamino)-2,2-dimethyl-3-oxopropyl)-4-(5-(trifluoromethyl)-1,2,4-oxadiazol-3-yl)benzamide [Compound 10]”, the IC50 is 933 ± 260 nM with Class IIa HDACs and over 15000 nM in the experiment with Class I/IIb HDACs [1].
In the case of `CC(C)(CNC(=O)c1cccc(-c2noc(C(F)(F)F)n2)c1)c1coc(-c2ccccc2)n1` [TMP195], the IC50 with Class I/IIb HDACs [2] is over 5000 nM; in the experiment with Other HDACS, over 5000 nM; in experiment [3], 300 nM; with HDAC4 it was over 100 nM; in the experiment on HDAC5, over 100 nM. Moreover, the “IC50 HDAC9 non-cell-based inhibition” value with HDAC9 was “low nM range”.
